Activity calls are given as the source filed them. No cut-off for these calls is given here.
Tests used:
[1] = biological target: T1, Mitogen-activated protein kinase kinase kinase 7 (Homo sapiens, UniProt O43318); experiment: Inhibition of TAK1 (unknown origin) by LanthaScreen assay
T1 sequence (O43318 whole entry): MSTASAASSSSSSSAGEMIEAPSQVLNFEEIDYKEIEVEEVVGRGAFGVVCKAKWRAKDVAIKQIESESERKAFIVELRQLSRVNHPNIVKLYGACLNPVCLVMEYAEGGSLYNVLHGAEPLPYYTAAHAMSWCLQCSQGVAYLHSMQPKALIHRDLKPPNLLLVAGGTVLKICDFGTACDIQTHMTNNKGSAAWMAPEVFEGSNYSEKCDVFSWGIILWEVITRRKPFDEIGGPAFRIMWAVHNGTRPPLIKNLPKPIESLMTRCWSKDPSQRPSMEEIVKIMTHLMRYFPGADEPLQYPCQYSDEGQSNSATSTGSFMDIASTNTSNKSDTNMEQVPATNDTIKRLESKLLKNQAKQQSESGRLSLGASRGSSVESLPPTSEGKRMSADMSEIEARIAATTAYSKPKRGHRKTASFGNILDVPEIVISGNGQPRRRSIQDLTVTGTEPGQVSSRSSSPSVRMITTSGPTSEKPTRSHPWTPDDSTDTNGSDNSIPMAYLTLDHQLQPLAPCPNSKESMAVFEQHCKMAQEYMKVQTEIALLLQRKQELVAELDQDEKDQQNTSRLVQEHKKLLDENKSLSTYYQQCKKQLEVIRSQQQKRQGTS

BaF3 [2] = experiment: Antiproliferative activity against mouse BA/F3 cells after 72 hrs by CellTiter-Glo assay; assay type: cell-based; details: BaF3, 72 h
BaF3 [3] = experiment: Antiproliferative activity against mouse BA/F3 cells harboring KRAS G12D mutant after 72 hrs by CellTiter-Glo assay; assay type: functional, cell-based; details: BaF3, 72 h
BaF3 [4] = experiment: Antiproliferative activity against mouse BA/F3 cells harboring KRAS G12D mutant after 72 hrs in presence of IL-3 by CellTiter-Glo assay; assay type: functional, cell-based; details: BaF3, 72 h
BaF3 [5] = experiment: Antiproliferative activity against mouse BA/F3 cells harboring NRAS G12D mutant after 72 hrs by CellTiter-Glo assay; assay type: functional, cell-based; details: BaF3, 72 h
Method in brief: (§1)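 Ba/F3 parental or RAS-transformed cells were seeded at 1000 viable cells/well, without or with IL-3 as the line states, at 37 °C and 5% CO2. After 4 h, nine four-fold serial dilutions were added in triplicate (final 0.5–30,000 nM, 0.3% DMSO). DMSO wells served as 100% viability.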

BaF3 [6] = experiment: Antiproliferative activity against mouse BA/F3 cells harboring NRAS G12D mutant after 72 hrs in presence of IL-3 by CellTiter-Glo assay; assay type: functional, cell-based; details: BaF3, 72 h; method in brief: as §1
MOLM-14 = experiment: Antiproliferative activity against human MOLM14 cells harboring FLT3-ITD mutant at […] to […] nM after 72 hrs by CellTiter-Glo assay; assay type: functional, cell-based
NALM-6 = experiment: Antiproliferative activity against human NALM6 cells harboring NARS A146T mutant at […] to […] nM after 72 hrs by CellTiter-Glo assay; assay type: functional, cell-based
HEL = experiment: Antiproliferative activity against human HEL cells at […] to […] nM after 72 hrs by CellTiter-Glo assay; assay type: functional, cell-based
U-937 = experiment: Antiproliferative activity against human U937 cells at […] to […] nM after 72 hrs by CellTiter-Glo assay; assay type: functional, cell-based
[7] = biological target: T2, Mitogen-activated protein kinase kinase kinase 7 (Homo sapiens) (UniProt O43318); experiment: Inhibition of biotin-labeled N-(2-(2-(2-(2-(4-(4-((4-((2-Acrylamidophenyl)amino)-5-chloropyrimidin-2-yl)amino)phenyl)piperazin-1-yl)ethoxy)ethoxy)ethoxy)ethyl)-5-((3aS,4S,6aR)-2-oxohexahydro-1H-thieno[3,4-d]imidazol-4-yl)pentanamide probe binding to TAK1 in human NCI-H358 cells at 10 uM after 6 hrs by immunoblot based competitive pull down assay; assay type: cell-based
T2 sequence (whole entry): T1 sequence (O43318 whole entry)
Method in brief: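 H358 cells given 1 or 10 μM compound for 6 h, medium removed, cells rinsed twice with cold PBS and lysed in MPER buffer. Lysates incubated overnight at 4 °C with 1 μM biotinylated covalent probe, captured on streptavidin beads, and TAK1 recovery assessed by immunoblotting with anti-TAK1 antibody.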

SW-620 = experiment: Antiproliferative activity against human SW620 cells harboring KRAS G12V mutant after 72 hrs by CellTiter-Glo assay; assay type: functional, cell-based; details: SW-620, 72 h
SK-CO-1 = experiment: Antiproliferative activity against human SKCO1 cells harboring KRAS G12V mutant after 72 hrs by CellTiter-Glo assay; assay type: functional, cell-based; details: SK-CO-1, 72 h
PANC-1 = experiment: Antiproliferative activity against human PANC1 cells harboring KRAS G12D mutant after 72 hrs by CellTiter-Glo assay; assay type: functional, cell-based; details: PANC-1, 72 h
ASPC1 = experiment: Antiproliferative activity against human AsPC1 cells harboring KRAS G12D mutant after 72 hrs by CellTiter-Glo assay; assay type: functional, cell-based; details: ASPC1, 72 h
[8] = Antiproliferative activity against human SW156 cells harboring wild type KRAS after 72 hrs by CellTiter-Glo assay; assay type: functional, cell-based
[9] = Antiproliferative activity against human URMC6 cells harboring wild type KRAS after 72 hrs by CellTiter-Glo assay; assay type: functional, cell-based
[10] = biological target: T2, Mitogen-activated protein kinase kinase kinase 7 (Homo sapiens); experiment: Inhibition of TAK1 in RA patient-derived synovial fibroblasts assessed as inhibition of TNFalpha-induced cytokine secretion at 3 uM preincubated for 3 hrs followed by TNFalpha stimulation measured after 18 hrs by sandwich immunoassay
Method in brief: (§2)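 Primary RA synovial fibroblasts (donor RA2159) seeded 1000 cells/well and grown ~24 h at 37 °C, 5% CO2. Starved overnight in basal medium, then ~4 h in basal medium with 0.1% BSA. Two adjacent wells pooled per replicate, in biological duplicate. Supernatants diluted 1:3 and run on Luminex 27-plex/21-plex sandwich immunoassays for 48 analytes, with spiked-ligand and mock-supernatant background controls.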

[11] = biological target: T2, Mitogen-activated protein kinase kinase kinase 7 (Homo sapiens); experiment: Inhibition of TAK1 in RA patient-derived synovial fibroblasts assessed as inhibition of IL-1alpha-induced cytokine secretion at 3 uM preincubated for 3 hrs followed by IL-1alpha stimulation measured after 18 hrs by sandwich immunoassay; method in brief: as §2
[12] = biological target: T2, Mitogen-activated protein kinase kinase kinase 7 (Homo sapiens); experiment: Inhibition of TAK1 in RA patient-derived synovial fibroblasts assessed as inhibition of poly(I:C)-induced cytokine secretion at 3 uM preincubated for 3 hrs followed by poly(I:C) stimulation measured after 18 hrs by sandwich immunoassay; method in brief: as §2
NCI-H23 = experiment: Antiproliferative activity against human NCI-H23 cells harboring KRAS G12C mutant after 72 hrs by CellTiter-Glo assay; assay type: functional, cell-based; details: NCI-H23, 72 h
Method in brief: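 NCI-H23 or NCI-H358 cells seeded at 2000 cells/well and grown 48 h before drug. Varying doses were added and cells incubated 72 h. Viability was read as CellTiter-Glo luminescence, and growth-inhibition IC50 was calculated from dose-response curves.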

[13] = Increase in secretion of basic-FGF in TNFalpha activated RA patient-derived synovial fibroblasts at 0.6 to 3 uM preincubated for 3 hrs followed by TNFalpha stimulation measured after 18 hrs by sandwich immunoassay; details: human
Method in brief: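 Primary RA patient synovial fibroblasts (donor RA2159) were seeded at 1000 cells/well, grown about 24 h, then starved overnight and again about 4 h in basal medium with 0.1% BSA. Cells were pre-incubated 3 h with inhibitor (0.6 or 3 μM) or DMSO, then stimulated 18 h with 10 ng/mL TNFα. Paired wells were pooled, in biological duplicate. Pooled supernatants were diluted 1:3 and read on Luminex bead sandwich immunoassays, with mock-medium background and spiked-ligand controls.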

| Compound | IC50 [1] [µM] | IC50 (BaF3 [2]) [µM] | IC50 (BaF3 [3]) [µM] | IC50 (BaF3 [4]) [µM] | further results |
| --- | --- | --- | --- | --- | --- |
| C=CC(=O)Nc1ccccc1Oc1nc(Nc2ccc(N3CCN(C)CC3)cc2)ncc1C | 0.092 | 0.385 | 0.113 | 0.357 | – |
| C=CC(=O)Oc1ccccc1Nc1nc(Nc2ccc(N3CCOCC3)cc2)ncc1Cl | 0.0044 | 0.423 | 0.056 | 0.745 | IC50 (BaF3 [5]): 0.047 µM; IC50 (BaF3 [6]): 0.39 µM; Activity (MOLM-14): Active; Activity (NALM-6): inactive; Activity (HEL): inactive; Activity (U-937): Active |
| C=CC(=O)Oc1ccccc1Nc1nc(Nc2cccc(N3CCOCC3)c2)ncc1Cl | 0.0032 | – | – | 0.839 | inhibition [7]: Active |
| C=CC(=O)Nc1ccccc1Oc1nc(Nc2ccc(N3CCN(C)CC3)cc2)ncc1OC | 0.075 | 0.476 | 0.057 | 0.31 | – |
| C=CC(=O)Oc1ccccc1Nc1nc(Nc2cccc(N3CCN(C(C)=O)CC3)c2)ncc1Cl | 0.0017 | – | 0.28 | 0.46 | – |
| C=CC(=O)Nc1ccccc1Oc1nc(Nc2cnn(C)c2)ncc1Cl | 0.0073 | 2.94 | 0.308 | 0.859 | IC50 (BaF3 [5]): 0.179 µM; IC50 (BaF3 [6]): 1.02 µM |
| C=CC(=O)Nc1ccccc1Oc1nc(Nc2ccc(N3CCN(C)CC3)cc2)nc(N)c1Cl | 2.75 | – | – | 3.53 | – |
| C=CC(=O)Nc1ccccc1Oc1nc(Nc2ccc(N3CCN(C)CC3)cc2)ncc1C1CC1 | 0.057 | 1.34 | 0.181 | 1.19 | – |
| C=CC(=O)Nc1ccccc1Sc1nc(Nc2ccc(N3CCN(C)CC3)cc2)ncc1Cl | 0.083 | 0.838 | 0.962 | 0.763 | – |
| CCC(=O)Nc1ccccc1Nc1nc(Nc2ccc(N3CCN(C)CC3)cc2)ncc1Cl | 1.63 | – | – | 0.009 | IC50 (SW-620): 0.247 µM; IC50 (SK-CO-1): 0.054 µM; IC50 (PANC-1): 0.426 µM; IC50 (ASPC1): 0.073 µM; IC50 [8]: 0.363 µM; IC50 [9]: 0.263 µM; inhibition [7]: inactive |
| C=CC(=O)Nc1ccccc1Oc1nc(Nc2cnn(C(F)F)c2)ncc1Cl | 0.007 | 0.539 | 0.067 | 0.414 | IC50 (BaF3 [5]): 0.092 µM; IC50 (BaF3 [6]): 0.277 µM; Activity (MOLM-14): Active; Activity (NALM-6): inactive; inhibition [7]: Active; Activity (HEL): inactive; Activity (U-937): Active |
| C=CC(=O)Nc1cc(NC(C)=O)ccc1Nc1nc(Nc2ccc(N3CCN(C)CC3)cc2)ncc1Cl | 1.64 | – | 1.35 | 3.73 | – |
| CCC(=O)Nc1ccccc1Oc1nc(Nc2cnn(CCOC)c2)ncc1Cl | 1.23 | 2.08 | 0.923 | 3.6 | Activity (MOLM-14): Active; IC50 (SW-620): 1.65 µM; IC50 (SK-CO-1): 2.62 µM; IC50 (ASPC1): 5.02 µM; IC50 [9]: 1.49 µM; inhibition [7]: inactive; inhibition [10]: inactive; inhibition [11]: inactive; inhibition [12]: inactive; Activity (U-937): Active |
| C=CC(=O)Nc1ccccc1Oc1nc(Nc2cnn(C3CCOCC3)c2)ncc1Cl | 0.0046 | – | 0.069 | 0.719 | – |
| CC(C)Nc1cc(-c2c[nH]c(C(=O)N[C@H](CO)c3cccc(Cl)c3)c2)c(Cl)cn1 [ULIXERTINIB] | – | 2.23 | 0.468 | 8.61 | IC50 (SW-620): 0.499 µM; IC50 (SK-CO-1): 0.356 µM; IC50 (ASPC1): 0.849 µM; IC50 [8]: 1.24 µM; IC50 (NCI-H23): 1 µM |
| C=CC(=O)Nc1ccccc1-n1ccc2cnc(Nc3ccc(N4CCN(C)CC4)cc3)nc21 | 3.01 | 3.27 | 0.905 | – | IC50 (BaF3 [5]): 2.04 µM |
| Cn1cnc2c(F)c(Nc3ccc(Br)cc3Cl)c(C(=O)NOCCO)cc21 [SELUMETINIB] | – | – | 0.1 | > 10 | IC50 (SW-620): 0.015 µM; IC50 (SK-CO-1): 0.117 µM; IC50 (ASPC1): 0.0642 µM |
| CCN1CCN(Cc2ccc(NC(=O)c3ccc(C)c(Oc4ccnc5[nH]ccc45)c3)cc2C(F)(F)F)CC1 | – | – | – | – | Activity [13]: Non-Toxic |
| Cn1c(=O)n(-c2ccc(C(C)(C)C#N)cc2)c2c3cc(-c4cnc5ccccc5c4)ccc3ncc21 [DACTOLISIB] | – | – | – | – | IC50 (NCI-H23): 1 µM |
| C=CC(=O)Oc1ccccc1Nc1nc(Nc2ccc(N3CCN(C)CC3)cc2)ncc1Cl | 0.0033 | 0.234 | 0.044 | 0.555 | – |
| C=CC(=O)Nc1ccccc1Oc1ccnc(Nc2ccc(N3CCN(C)CC3)cc2)n1 | 0.95 | 1.93 | – | 1.4 | – |

From ChEMBL document CHEMBL4118021, “Studies of TAK1-centered polypharmacology with novel covalent TAK1 inhibitors” (Bioorg Med Chem, 2017)
